ChEMBL document CHEMBL1157379, “Transcriptional response of Candida parapsilosis following exposure to farnesol” (2007)
Calls of active or inactive are those of the source. No cut-off for these calls is given here.

Tests used:
Candida parapsilosis [1] = test: Increase in CGD gene ortholog accession number orf19.1368 expression in Candida parapsilosis CLIB214 at 50 uM after 2 hrs by microarray based transcriptional profiling relative to control; assay type: functional
In short: (§1)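 Strain CLIB214 grown overnight in YPD at 30°C, diluted to A600 0.2 in fresh YPD at 30°C. After 4 h (A600 0.8), farnesol (40 mM methanol stock) added to 50 μM final, or an equal methanol volume as control; cells harvested 2 h later. RNA was accepted only with a 28S/18S ratio of 1.6–2.2. Cy3/Cy5-dCTP-labelled cDNA was made from 25 μg total RNA. Hybridisation was to duplicate-spotted 68-mer oligo arrays (3,849 genes) at 42°C for about 16 h. Six individual comparisons.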

Candida parapsilosis [2] = test: Decrease in CGD gene ortholog accession number orf19.3704 expression in Candida parapsilosis CLIB214 at 50 uM after 2 hrs by microarray based transcriptional profiling relative to control; assay type: functional
In short: (§2)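 Cells in YPD at 30°C treated with 50 μM farnesol at 4 h, with a methanol control. RNA harvested 2 h later and kept only if 28S/18S ratio was 1.6–2.2 with no degradation. 25 μg total RNA oligo-dT primed and labeled with Cy3/Cy5-dCTP. Labeled cDNA hybridized about 16 h at 42°C to duplicate-spotted 68-mer oligo arrays. Six individual comparisons analyzed statistically.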

Candida parapsilosis [3] = test: Increase in CGD gene ortholog accession number orf19.6539 expression in Candida parapsilosis CLIB214 at 50 uM after 2 hrs by microarray based transcriptional profiling relative to control; assay type: functional; in short: as §1
Candida parapsilosis [4] = test: Increase in REG1 gene expression in Candida parapsilosis CLIB214 at 50 uM after 2 hrs by microarray based transcriptional profiling relative to control; assay type: functional
In short: (§3)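 Strain grown overnight in YPD at 30°C, diluted to A600 0.2 in YPD at 30°C; farnesol (40 mM methanol stock) added at 4 h (A600 0.8), final 50 μM; methanol-only control. Cells collected 2 h later for RNA. Labelled cDNA from 25 μg total RNA (Cy3/Cy5-dCTP) hybridized to 68-mer oligo arrays at 42°C ~16 h; six individual comparisons analysed statistically.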

Candida parapsilosis [5] = test: Decrease in RLM1 gene expression in Candida parapsilosis CLIB214 at 50 uM after 2 hrs by microarray based transcriptional profiling relative to control; assay type: functional; in short: as §1
Candida parapsilosis [6] = test: Decrease in CGD gene ortholog accession number orf19.4372 expression in Candida parapsilosis CLIB214 at 50 uM after 2 hrs by microarray based transcriptional profiling relative to control; assay type: functional; in short: as §2
Candida parapsilosis [7] = test: Antifungal activity against Candida parapsilosis CLIB214 assessed as growth inhibition at 10 to 20 uM added 4 hrs after […] growth; assay type: functional, organism-based
Candida parapsilosis [8] = test: Antifungal activity against Candida parapsilosis CLIB214 assessed as growth inhibition at 100 uM added 4 hrs after […] growth; assay type: functional, organism-based
In short: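 C. parapsilosis CLIB214 grown overnight in YPD at 30°C, diluted to A600 0.2 in fresh YPD, grown 4 h (A600 0.8), then farnesol added at final 10, 20, 50 or 100 μM from a 40 mM methanol stock. Methanol-only controls. Growth followed by A600 or by cell counting with a particle counter.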

Candida parapsilosis [9] = test: Antifungal activity against Candida parapsilosis CLIB214 assessed as induction of cell death at 50 uM added 4 hrs after […] growth after 2 hrs by propidium iodide staining method; assay type: functional
In short: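 After 2 h exposure to 50 μM farnesol (methanol stock; methanol-only control), cells were washed twice in PBS and stained with propidium iodide at 10 μg ml−1 in PBS for 5 min. Dead-cell percentage was scored by fluorescence microscopy (Texas Red filter), counting at least 150 cells in each of three independent experiments.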

Candida parapsilosis [10] = test: Antifungal activity against Candida parapsilosis CLIB214 assessed as growth inhibition in presence of 10% fetal calf serum at 37 degC; assay type: functional, organism-based
In short: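 YPD cultures started at A600 0.2, supplemented with 10% (vol/vol) fetal calf serum, and grown at 30°C or 37°C. Farnesol added with the serum. Growth monitored by A600 or cell counting.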

Candida parapsilosis [11] = test: Antifungal activity against Candida parapsilosis CLIB214 assessed as growth inhibition at 50 uM added after 6 hrs of bacterial growth measured after 2 hrs; assay type: functional; details: Lodderomyces parapsilosis
In short: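 Overnight YPD culture at 30°C diluted to A600 0.2 in YPD. Farnesol added to 50 μM final at 2, 4, 6 or 8 h of growth (A600 about 0.8 at 4 h, 2.3 at 6 h, 6 at 8 h). Growth compared with methanol controls by A600 or cell counts.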

Candida parapsilosis [12] = test: Increase in ERG7 gene expression in Candida parapsilosis CLIB214 at 50 uM after 2 hrs by microarray based transcriptional profiling relative to control; assay type: functional; in short: as §3
Candida parapsilosis [13] = test: Increase in PLB3 gene expression in Candida parapsilosis CLIB214 at 50 uM after 2 hrs by microarray based transcriptional profiling relative to control; assay type: functional; in short: as §3
Candida parapsilosis [14] = test: Increase in CGD gene ortholog accession number orf19.1953 expression in Candida parapsilosis CLIB214 at 50 uM after 2 hrs by microarray based transcriptional profiling relative to control; assay type: functional; in short: as §1
Candida parapsilosis [15] = test: Increase in RTA3 gene expression in Candida parapsilosis CLIB214 at 50 uM after 2 hrs by microarray based transcriptional profiling relative to control; assay type: functional; in short: as §3
Candida parapsilosis [16] = test: Increase in PDE2 gene expression in Candida parapsilosis CLIB214 at 50 uM after 2 hrs by microarray based transcriptional profiling relative to control; assay type: functional; in short: as §3
Candida parapsilosis [17] = test: Decrease in CGD gene ortholog accession number orf19.5683 expression in Candida parapsilosis CLIB214 at 50 uM after 2 hrs by microarray based transcriptional profiling relative to control; assay type: functional; in short: as §2
Candida parapsilosis [18] = test: Decrease in RIA1 gene expression in Candida parapsilosis CLIB214 at 50 uM after 2 hrs by microarray based transcriptional profiling relative to control; assay type: functional; in short: as §1
Candida parapsilosis [19] = test: Decrease in CGD gene ortholog accession number orf19.2892 expression in Candida parapsilosis CLIB214 at 50 uM after 2 hrs by microarray based transcriptional profiling relative to control; assay type: functional; in short: as §2
Candida parapsilosis [20] = test: Decrease in PCL7 gene expression in Candida parapsilosis CLIB214 at 50 uM after 2 hrs by microarray based transcriptional profiling relative to control; assay type: functional; in short: as §1
Candida parapsilosis [21] = test: Decrease in CGD gene ortholog accession number orf19.2697 expression in Candida parapsilosis CLIB214 at 50 uM after 2 hrs by microarray based transcriptional profiling relative to control; assay type: functional; in short: as §2
Candida parapsilosis [22] = test: Increase in RPS6A gene expression in Candida parapsilosis CLIB214 at 50 uM after 2 hrs by microarray based transcriptional profiling relative to control; assay type: functional; in short: as §3
Candida parapsilosis [23] = test: Decrease in CGD gene ortholog accession number orf19.194 expression in Candida parapsilosis CLIB214 at 50 uM after 2 hrs by microarray based transcriptional profiling relative to control; assay type: functional; in short: as §2
Candida parapsilosis [24] = test: Increase in ALS2 gene expression in Candida parapsilosis CLIB214 at 50 uM after 2 hrs by microarray based transcriptional profiling relative to control; assay type: functional; in short: as §1
Candida parapsilosis [25] = test: Increase in CGD gene ortholog accession number orf19.6117 expression in Candida parapsilosis CLIB214 at 50 uM after 2 hrs by microarray based transcriptional profiling relative to control; assay type: functional; in short: as §1

CC(C)=CCC/C(C)=C/CC/C(C)=C/CO [FARNESOL]
fold change (FC) (Candida parapsilosis [1]): 1.59 | fold change (FC) (Candida parapsilosis [2]): 1.96 | fold change (FC) (Candida parapsilosis [3]): 1.5 | fold change (FC) (Candida parapsilosis [4]): 1.56 | fold change (FC) (Candida parapsilosis [5]): 1.6 | fold change (FC) (Candida parapsilosis [6]): 1.67 | Activity (Candida parapsilosis [7]): inactive | Activity (Candida parapsilosis [8]): Active | Activity (Candida parapsilosis [9]): 20% | Activity (Candida parapsilosis [10]): inactive | inhibition at 50 µM (Candida parapsilosis [11]): 40.5% | fold change (FC) (Candida parapsilosis [12]): 1.68 | fold change (FC) (Candida parapsilosis [13]): 1.66 | fold change (FC) (Candida parapsilosis [14]): 1.77 | fold change (FC) (Candida parapsilosis [15]): 1.67 | fold change (FC) (Candida parapsilosis [16]): 1.67 | fold change (FC) (Candida parapsilosis [17]): 1.51 | fold change (FC) (Candida parapsilosis [18]): 1.65 | fold change (FC) (Candida parapsilosis [19]): 1.69 | fold change (FC) (Candida parapsilosis [20]): 1.75 | fold change (FC) (Candida parapsilosis [21]): 1.81 | fold change (FC) (Candida parapsilosis [22]): 1.61 | fold change (FC) (Candida parapsilosis [23]): 1.84 | fold change (FC) (Candida parapsilosis [24]): 1.61 | fold change (FC) (Candida parapsilosis [25]): 1.6
